These results are taken from ChEMBL document CHEMBL1649414, “Synthesis and antiprotozoal activity of N-alkoxy analogues of the trypanocidal lead compound 4,4'-bis(imidazolinylamino)diphenylamine with improved human blood-brain barrier permeability” (J Med Chem, 2011).

Activity calls are given as the source filed them. No cut-off for these calls is given here.

Test system in one data set: not listed separately
Put plainly: Selectivity index, ratio of IC50 for rat L6 cells to IC50 for Trypanosoma brucei rhodesiense STIB900. In kind it is toxicity, cell-based. Conditions: L6 cells versus Trypanosoma brucei rhodesiense STIB900, read-out: Ratio IC50. In outline: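 Selectivity index = IC50 (rat L-6 myoblasts)/IC50 (T. b. rhodesiense STIB900 bloodstream forms). Both IC50 values were determined by Alamar blue assay.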
`CON1CCN=C1Nc1ccc(Nc2ccc(NC3=NCCN3OC)cc2)cc1`: the selectivity ratio came to 65.6.

Consider `c1cc(Nc2ccc(NC3=NCCS3)cc2)ccc1NC1=NCCS1`, for which the selectivity ratio was determined as 4.7.

Test system in a further data set: not listed separately
Put plainly: Selectivity index, ratio of IC50 for rat L6 cells to IC50 for chloroquine and pyrimethamine-resistant erythrocytic stages of Plasmodium falciparum K1. The class given is toxicity, cell-based. Conditions: L6 cells versus Plasmodium falciparum K1 erythrocytic stages, read-out: Ratio IC50. In outline: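 Selectivity index = IC50 (rat L-6 myoblasts, Alamar blue assay)/IC50 (P. falciparum K1 erythrocytic stages, [3H]hypoxanthine incorporation assay).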
For the molecule `CCON(CCNC(=S)Nc1ccc(Nc2ccc(NC(=S)NCCN(OCC)S(=O)(=O)c3ccccc3[N+](=O)[O-])cc2)cc1)S(=O)(=O)c1ccccc1[N+](=O)[O-]`, the selectivity ratio worked out at 35.

On to `CON1CCN=C1Nc1ccc(Nc2ccc(NC3=NCCN3OC)cc2)cc1`, for which the selectivity ratio came out at 120.

For `c1cc(Nc2ccc(NC3=NCCS3)cc2)ccc1NC1=NCCS1`, the selectivity ratio stood at 21.

The subject of the next data set is Trypanosoma brucei rhodesiense. Put plainly: Antiprotozoal activity against bloodstream forms of Trypanosoma brucei rhodesiense STIB900 by alamar blue assay. The class given is functional, organism-based.
Conditions: not given
Summed up: (§1)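 Alamar blue read-out; IC50 determined against bloodstream-form STIB900 trypanosomes, axenically grown L. donovani MHOM/ET/67/L82 amastigotes, or rat skeletal myoblast L-6 cells (cytotoxicity).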
The IC50 is the midpoint of a concentration-inhibition curve. The low end stands for greater potency in that assay, the high end for weaker potency in that assay. In the case of `O=C1c2ccccc2C(=O)N1CCN(OCc1ccccc1)C(=S)Nc1ccc(Nc2ccc(NC(=S)N(CCN3C(=O)c4ccccc4C3=O)OCc3ccccc3)cc2)cc1`, 86.7 µM corresponded to half-maximal inhibition (IC50).

As to `CON(CCNC(=S)Nc1ccc(Nc2ccc(NC(=S)NCCN(OC)S(=O)(=O)c3ccccc3[N+](=O)[O-])cc2)cc1)S(=O)(=O)c1ccccc1[N+](=O)[O-]`, inhibition was half-maximal at 61.3 µM (IC50). This IC50 and that of the molecule before are within 1.5-fold of each other.

`CCON(CCNC(=S)Nc1ccc(Nc2ccc(NC(=S)NCCN(OCC)S(=O)(=O)c3ccccc3[N+](=O)[O-])cc2)cc1)S(=O)(=O)c1ccccc1[N+](=O)[O-]` had an IC50 of 14.9 µM.

`CON(CCN1C(=O)c2ccccc2C1=O)C(=S)Nc1ccc(Nc2ccc(NC(=S)N(CCN3C(=O)c4ccccc4C3=O)OC)cc2)cc1` yielded an IC50 of 73.8 µM.

For `CON1CCN=C1Nc1ccc(Nc2ccc(NC3=NCCN3OC)cc2)cc1`, the half-inhibitory concentration (IC50) worked out at 0.83 µM.

`c1cc(Nc2ccc(NC3=NCCS3)cc2)ccc1NC1=NCCS1` returned an IC50 of 11.1 µM.

In the next data set the test system is Plasmodium falciparum. The experiment in a line: Antiprotozoal activity against chloroquine and pyrimethamine-resistant erythrocytic stages of Plasmodium falciparum K1 by [3H]hypoxanthine incorporation assay. The class given is functional, organism-based.
Conditions: not given
Summed up: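 P. falciparum K1 (chloroquine- and pyrimethamine-resistant) erythrocytic stages; IC50 determined by [3H]hypoxanthine incorporation assay.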
On to `O=C1c2ccccc2C(=O)N1CCN(OCc1ccccc1)C(=S)Nc1ccc(Nc2ccc(NC(=S)N(CCN3C(=O)c4ccccc4C3=O)OCc3ccccc3)cc2)cc1`, for which half-maximal inhibition (IC50) required 1.36 µM.

For `CON(CCNC(=S)Nc1ccc(Nc2ccc(NC(=S)NCCN(OC)S(=O)(=O)c3ccccc3[N+](=O)[O-])cc2)cc1)S(=O)(=O)c1ccccc1[N+](=O)[O-]`, the IC50 stood at 1.81 µM.

Molecule `CCON(CCNC(=S)Nc1ccc(Nc2ccc(NC(=S)NCCN(OCC)S(=O)(=O)c3ccccc3[N+](=O)[O-])cc2)cc1)S(=O)(=O)c1ccccc1[N+](=O)[O-]` yielded an IC50 of 1.94 µM. This IC50 and that of the molecule before are within 1.5-fold of each other.

On to `CON(CCN1C(=O)c2ccccc2C1=O)C(=S)Nc1ccc(Nc2ccc(NC(=S)N(CCN3C(=O)c4ccccc4C3=O)OC)cc2)cc1`, for which the IC50 came out at 2.64 µM.

As to `CON1CCN=C1Nc1ccc(Nc2ccc(NC3=NCCN3OC)cc2)cc1`, half-maximal inhibition (IC50) was put at 0.45 µM. This IC50 lies about 5.9-fold lower than the previous one.

In turn, `c1cc(Nc2ccc(NC3=NCCS3)cc2)ccc1NC1=NCCS1` had an IC50 of 2.43 µM.

The test system of a further data set is L6. The experiment in a line: Cytotoxicity against rat L6 cells. In kind it is cell-based.
Conditions: not given
Summed up:
as §1
Take `O=C1c2ccccc2C(=O)N1CCN(OCc1ccccc1)C(=S)Nc1ccc(Nc2ccc(NC(=S)N(CCN3C(=O)c4ccccc4C3=O)OCc3ccccc3)cc2)cc1`: the IC50 is > 102 µM.

On to `CON(CCNC(=S)Nc1ccc(Nc2ccc(NC(=S)NCCN(OC)S(=O)(=O)c3ccccc3[N+](=O)[O-])cc2)cc1)S(=O)(=O)c1ccccc1[N+](=O)[O-]`, for which the IC50 was > 107 µM.

In turn, `CCON(CCNC(=S)Nc1ccc(Nc2ccc(NC(=S)NCCN(OCC)S(=O)(=O)c3ccccc3[N+](=O)[O-])cc2)cc1)S(=O)(=O)c1ccccc1[N+](=O)[O-]` yielded an IC50 of 67 µM.

On to `CON(CCN1C(=O)c2ccccc2C1=O)C(=S)Nc1ccc(Nc2ccc(NC(=S)N(CCN3C(=O)c4ccccc4C3=O)OC)cc2)cc1`, for which the 50% inhibitory concentration (IC50) was > 124 µM.

`CON1CCN=C1Nc1ccc(Nc2ccc(NC3=NCCN3OC)cc2)cc1` came in with an IC50 of 54 µM. This lies in the double-digit micromolar range.

Regarding `c1cc(Nc2ccc(NC3=NCCS3)cc2)ccc1NC1=NCCS1`, the midpoint of inhibition, the IC50, lay at 52 µM.

A further data set has as its system Trypanosoma cruzi. The experiment in a line: Antiprotozoal activity against trypomastigote forms of Trypanosoma cruzi Tulahuen C2C4 expressing LacZ by colorimetric CPRG assay.
Conditions: not given
With `O=C1c2ccccc2C(=O)N1CCN(OCc1ccccc1)C(=S)Nc1ccc(Nc2ccc(NC(=S)N(CCN3C(=O)c4ccccc4C3=O)OCc3ccccc3)cc2)cc1`, the IC50 is > 100 µM.

As for `CON(CCNC(=S)Nc1ccc(Nc2ccc(NC(=S)NCCN(OC)S(=O)(=O)c3ccccc3[N+](=O)[O-])cc2)cc1)S(=O)(=O)c1ccccc1[N+](=O)[O-]`, the IC50 is > 108 µM.

For `CCON(CCNC(=S)Nc1ccc(Nc2ccc(NC(=S)NCCN(OCC)S(=O)(=O)c3ccccc3[N+](=O)[O-])cc2)cc1)S(=O)(=O)c1ccccc1[N+](=O)[O-]`, the IC50 is > 104 µM.

On to `CON(CCN1C(=O)c2ccccc2C1=O)C(=S)Nc1ccc(Nc2ccc(NC(=S)N(CCN3C(=O)c4ccccc4C3=O)OC)cc2)cc1`, for which the IC50 is > 124 µM.

`CON1CCN=C1Nc1ccc(Nc2ccc(NC3=NCCN3OC)cc2)cc1` showed an IC50 of 136 µM.

With `c1cc(Nc2ccc(NC3=NCCS3)cc2)ccc1NC1=NCCS1`, half-maximal inhibition (IC50) was put at 30 µM.

The subject of another data set is Trypanosoma brucei rhodesiense. The experiment in a line: Antitrypanosomal activity against Trypanosoma brucei rhodesiense STIB900 infected in NMRI mouse assessed as host survival after 60 days at 20 mg/kg, ip qd for 4 days administered after 3 to 6 days postinfection. In kind it is functional, organism-based. More on the design: dose 20 mg/kg.
Conditions: not given
In outline:
(§2)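 Female NMRI mice infected ip with 2 10^4 bloodstream STIB900 forms; groups of four dosed ip (4 × 20 mg/kg) or orally (4 × 50 mg/kg) on days 3–6 post-infection; untreated infected controls. Tail-blood parasitemia followed to day 60; surviving aparasitemic mice at day 60 counted cured; mean survival and relapse days recorded.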
On to `CON1CCN=C1Nc1ccc(Nc2ccc(NC3=NCCN3OC)cc2)cc1`, for which the outcome was inactive.

The subject of the next data set is Trypanosoma brucei rhodesiense. Put plainly: Antitrypanosomal activity against Trypanosoma brucei rhodesiense STIB900 infected in NMRI mouse assessed as day of host death after 60 days at 20 mg/kg, ip qd for 4 days administered after 3 to 6 days postinfection. In kind it is functional. Conditions: route intraperitoneal. Summed up:
(§3)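 Female NMRI mice infected ip with 2 104 bloodstream forms of T. b. rhodesiense STIB900. Groups of four mice were treated ip (4 × 20 mg/kg) or po (4 × 50 mg/kg) on four consecutive days, days 3–6 postinfection. Untreated infected controls were included. Tail blood parasitemia was monitored to day 60. Day of death was recorded (cured mice counted as >60) to give mean survival days.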
For the molecule `CON1CCN=C1Nc1ccc(Nc2ccc(NC3=NCCN3OC)cc2)cc1`, the Activity was 7 days.

Another data set has as its system Trypanosoma brucei rhodesiense. Put plainly: Antitrypanosomal activity against Trypanosoma brucei rhodesiense STIB900 infected in NMRI mouse assessed as host survival after 60 days at 50 mg/kg, po qd for 4 days administered after 3 to 6 days postinfection. The class given is functional, organism-based. More on the design: dose 50 mg/kg.
Conditions: not given
In outline: as §2
With `CON1CCN=C1Nc1ccc(Nc2ccc(NC3=NCCN3OC)cc2)cc1`, the result was inactive.

The test system of another data set is Leishmania donovani. Put plainly: Antiprotozoal activity against amastigotes of Leishmania donovani MHOM/ET/67/L82 by alamar blue assay. In kind it is functional, organism-based.
Conditions: not given
Summed up:
as §1
Molecule `O=C1c2ccccc2C(=O)N1CCN(OCc1ccccc1)C(=S)Nc1ccc(Nc2ccc(NC(=S)N(CCN3C(=O)c4ccccc4C3=O)OCc3ccccc3)cc2)cc1` registered an IC50 of 36 µM.

As for `CON(CCNC(=S)Nc1ccc(Nc2ccc(NC(=S)NCCN(OC)S(=O)(=O)c3ccccc3[N+](=O)[O-])cc2)cc1)S(=O)(=O)c1ccccc1[N+](=O)[O-]`, inhibition was half-maximal at 68 µM (IC50).

Turning to `CCON(CCNC(=S)Nc1ccc(Nc2ccc(NC(=S)NCCN(OCC)S(=O)(=O)c3ccccc3[N+](=O)[O-])cc2)cc1)S(=O)(=O)c1ccccc1[N+](=O)[O-]`, half-maximal inhibition (IC50) required 14 µM.

On to `CON(CCN1C(=O)c2ccccc2C1=O)C(=S)Nc1ccc(Nc2ccc(NC(=S)N(CCN3C(=O)c4ccccc4C3=O)OC)cc2)cc1`, for which the IC50 was found to be 69 µM.

The molecule `CON1CCN=C1Nc1ccc(Nc2ccc(NC3=NCCN3OC)cc2)cc1` gave an IC50 of 39 µM.

The molecule `c1cc(Nc2ccc(NC3=NCCS3)cc2)ccc1NC1=NCCS1` gave an IC50 of 120 µM.

For another data set, the system named is Trypanosoma brucei rhodesiense. The experiment in a line: Antitrypanosomal activity against Trypanosoma brucei rhodesiense STIB900 infected in NMRI mouse assessed as day of host death after 60 days at 50 mg/kg, po qd for 4 days administered after 3 to 6 days postinfection. The class given is functional.
Conditions: not given
In outline:
as §3
On to `CON1CCN=C1Nc1ccc(Nc2ccc(NC3=NCCN3OC)cc2)cc1`, for which the Activity worked out at 7 days.
